Results reported in paper PMC3113562 (Nucleic Acids Research, 2011).
Like-named read-outs stand apart in the source and are kept apart here.

Tests used:
[1] = molecular target: T1, human 8-oxoguanine DNA glycosylase (OGG1) (Homo sapiens, UniProt O15527); type: biochemical; settings: for ΔΔG° cognate vs non-cognate ligand: from ratio of Ki values, T = 310 K; for increase in the affinity for OGG1 vs the corresponding non-cognate ligand: ratio of Ki (KM) values, vs dGMP, ss G11 or ds G11
Summary of the method: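 Recombinant human OGG1 from E. coli BL21(DE3), with active enzyme titrated by burst-phase kinetics. Reaction: 0.5 nM enzyme and 22 nM (2 × KM) oxoG ds substrate in 50 mM Tris–HCl pH 7.5, 100 mM NaCl, 1 mM EDTA, 1 mM DTT, 37°C, 2–10 min, NaOH-quenched. Competitor spans 0.1–10 × I50. Ki = I50/3; ΔG° = –RT ln Kd (310 K); ΔΔG° from differences.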

[2] = molecular target: T1, human 8-oxoguanine DNA glycosylase (OGG1); settings: cited from earlier work
[3] = test system: E. coli 8-oxoguanine DNA glycosylase (Fpg); settings: read-out: Ki (Fpg); cited from earlier work
[4] = read-out: Ki (affinity for OGG1)

T1 sequence (O15527 whole entry): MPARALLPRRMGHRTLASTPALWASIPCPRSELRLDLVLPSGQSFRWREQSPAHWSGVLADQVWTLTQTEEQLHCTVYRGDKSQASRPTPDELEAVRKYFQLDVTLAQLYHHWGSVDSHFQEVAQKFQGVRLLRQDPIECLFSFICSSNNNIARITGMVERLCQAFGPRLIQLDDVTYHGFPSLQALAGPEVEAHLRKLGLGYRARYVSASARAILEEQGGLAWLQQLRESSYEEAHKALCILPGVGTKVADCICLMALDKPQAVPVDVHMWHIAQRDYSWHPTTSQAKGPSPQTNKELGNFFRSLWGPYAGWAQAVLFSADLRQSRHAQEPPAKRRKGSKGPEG

Row | Compound | ΔΔG° cognate vs non-cognate ligand [1] [kcal/mol] | increase in the affinity for OGG1 vs the corresponding non-cognate ligand [1] [fold] | cleavage by OGG1 [2] | Ki [1, 4] [µM] | also measured
1 | O=P(O)(O)O [Pi, orthophosphate, reference compound] |  |  |  |  | Ki [1]: 68000 µM
2 | Nc1nc2c([nH]c(=O)n2[C@H]2C[C@H](O)[C@@H](COP(=O)(O)O)O2)c(=O)[nH]1 [oxo-dGMP, reference compound] | -0.8 | 4.1 | not cleaved |  | tighter binding than one non-cognate d(pN)n unit within DNA ([1]; vs extrapolated Ki = 12 mM): ~7.5 fold
3 | dCdp(TCTCCCTTCGCTCCTTTCCTCT) (5'-dC with phosphate prefix in name, chemistry otherwise not given here) [G11] |  |  |  | 20 | Ki [3]: 10 µM
4 | dCdp(TCTCCCTTCXCTCCTTTCCTCT) [OG11] | ~-3.3 | 250 | not cleaved | 0.08 | 
5 | r(pA)10 |  |  |  | 140 | 
6 | r(pC)10 |  |  |  | 130 | 
